Source: ChEMBL document CHEMBL2413066, “Molecular docking guided structure based design of symmetrical N,N'-disubstituted urea/thiourea as HIV-1 gp120-CD4 binding inhibitors” (Bioorg Med Chem, 2013)

Experiments:
[1] = Inhibition of HIV-1 gp120-CD4 (unknown origin) interaction; design: species or system Human immunodeficiency virus 1
Summary of the method: (§1)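 Capture ELISA for gp120–CD4 binding. Compounds diluted in diluent buffer over 0.1–1000 ng/ml and added with positive reference CD4 (1000 ng/ml). The CD4 standard ran in twofold dilutions from 1000 to 0.5 ng/ml. Incubation 1 h at room temperature, three washes, then conjugate at 1:100 for 1 h. TMB for 10 min, reaction stopped, absorbance read at 450 nm; IC50 derived.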

[2] = Inhibition of HIV1 gp120-CD4 (unknown origin) interaction after 1 hr by ELISA; design: species or system Human immunodeficiency virus 1; summary of the method: as §1

Row | Structure (SMILES) | pIC50 [1] | IC50 [2] [nM]
1 | C[C@H]1CN(C(=O)c2ccccc2)CCN1S(=O)(=O)c1c[nH]c2cccc(F)c12 | 6.699 | –
2 | O=C(Nc1ccc(-c2nc3ccccc3[nH]2)cc1)Nc1ccc(-c2nc3ccccc3[nH]2)cc1 | – | 188
3 | C[C@H]1CN(C(=O)c2ccccc2)CCN1C(=O)C(=O)c1c[nH]c2ncccc12 | 7.523 | –
4 | C[C@@H]1CN(S(=O)(=O)c2c[nH]c3ncccc23)CCN1C(=O)c1ccccc1 | 4.886 | –
5 | C[C@H]1CN(C(=O)c2ccccn2)CCN1S(=O)(=O)c1c[nH]c2ncccc12 | 5.481 | –
6 | Cc1ccc(C(=O)N2CCN(S(=O)(=O)c3c[nH]c4ncccc34)[C@@H](C)C2)s1 | 5.638 | –
7 | C[C@H]1CN(C(=O)c2ccccc2)CCN1S(=O)(=O)c1c[nH]c2c(F)ccc(F)c12 | 6.432 | –
8 | C[C@H]1CN(C(=O)c2csc(N)n2)CCN1S(=O)(=O)c1c[nH]c2ncccc12 | 6.284 | –
9 | C[C@H]1CN(C(=O)c2csc(Br)n2)CCN1S(=O)(=O)c1c[nH]c2ncccc12 | 6.377 | –
10 | C[C@H]1CN(C(=O)c2ccccc2)CCN1S(=O)(=O)c1c[nH]c2c(-n3ccnn3)ccc(F)c12 | 6.824 | –
11 | Cc1csc(C(=O)N2CCN(S(=O)(=O)c3c[nH]c4ncccc34)[C@@H](C)C2)c1 | 5.721 | –
12 | S=C(Nc1ccc(-c2nc3ccccc3[nH]2)cc1)Nc1ccc(-c2nc3ccccc3[nH]2)cc1 | – | 126
13 | C[C@@H]1CN(C(=O)c2ccccc2)CCN1S(=O)(=O)c1c[nH]c2c(-n3nccn3)ccc(F)c12 | 6.699 | –
14 | COc1ncc(OC)c2c(C(=O)C(=O)N3CCN(C(=O)c4ccccc4)CC3)c[nH]c12 | 7.588 | –
15 | C[C@H]1CN(C(=O)c2ccccc2)CCN1S(=O)(=O)c1c[nH]c2c(-n3ccnc3)ncc(F)c12 | 7.444 | –
16 | COc1cc[nH]c2ncc(C(=O)C(=O)N3CCN(C(=O)c4ccccc4)C[C@@H]3C)c1-2 | 8.097 | –
17 | C[C@H]1CN(C(=O)c2ccn(C)n2)CCN1S(=O)(=O)c1c[nH]c2ncccc12 | 5.62 | –
18 | C[C@H]1CN(C(=O)c2ccccc2)CCN1S(=O)(=O)c1c[nH]c2c(-n3cncn3)nccc12 | 6.824 | –

Row | Structure (SMILES) | pIC50 [1] | IC50 [2] [nM]
19 | O=C(c1ccccc1)N1CCN(S(=O)(=O)c2c[nH]c3ncccc23)CC1 | 4.657 | –
20 | C[C@H]1CN(C(=O)c2ccccc2)CCN1S(=O)(=O)c1c[nH]c2ccc(F)cc12 | 5.444 | –
21 | C[C@H]1CN(C(=O)c2ccccc2)CCN1S(=O)(=O)c1c[nH]c2ccccc12 | 6.367 | –
22 | C[C@H]1CN(C(=O)c2ccccc2)CCN1S(=O)(=O)c1c[nH]c2c(-n3cncn3)ccc(F)c12 | 6.301 | –
23 | O=C(C(=O)N1CCN(C(=O)c2ccccc2)CC1)c1c[nH]c2ncccc12 | 6.284 | –
24 | C[C@H]1CN(C(=O)c2cnccn2)CCN1S(=O)(=O)c1c[nH]c2ncccc12 | 5.041 | –
25 | CC[C@H]1CN(C(=O)c2ccccc2)CCN1S(=O)(=O)c1c[nH]c2ncccc12 | 4.796 | –
26 | COc1cccc2[nH]cc(S(=O)(=O)N3CCN(C(=O)c4ccccc4)C[C@@H]3C)c12 | 5.372 | –
27 | S=C(Nc1ccc(Cc2nc3ccccc3[nH]2)cc1)Nc1ccc(Cc2nc3ccccc3[nH]2)cc1 | – | 149
28 | C[C@H]1CN(C(=O)c2cc3ccccc3o2)CCN1S(=O)(=O)c1c[nH]c2ncccc12 | 5.523 | –
29 | C[C@H]1CN(C(=O)c2ccccc2)CCN1S(=O)(=O)c1c[nH]c2ncccc12 | 6.066 | –
30 | C[C@H]1CN(C(=O)c2ccccc2)CCN1S(=O)(=O)c1c[nH]c2c(-n3ccnc3)nccc12 | 7.097 | –
31 | S=C(NCc1nc2ccccc2[nH]1)NCc1nc2ccccc2[nH]1 | – | 13
32 | C[C@H]1CN(C(=O)c2ccccc2)CCN1S(=O)(=O)c1c[nH]c2c(F)c(F)c(F)c(F)c12 | 5.328 | –
33 | O=C(Nc1ccc(Cc2nc3ccccc3[nH]2)cc1)Nc1ccc(Cc2nc3ccccc3[nH]2)cc1 | – | 197
34 | COc1ncc(OC)c2c(C(=O)C(=O)N3CCN(C(=O)c4ccccc4)C[C@@H]3C)c[nH]c12 | 8.301 | –
35 | C[C@H]1CN(C(=O)c2ccccc2)CCN1S(=O)(=O)c1c[nH]c2c(-n3nccn3)ncc(F)c12 | 6.208 | –
36 | O=C(NCc1nc2ccccc2[nH]1)NCc1nc2ccccc2[nH]1 | – | 247
